# Results reported in ChEMBL document CHEMBL5120856, “New salicylic acid derivatives, double inhibitors of glycolate oxidase and lactate dehydrogenase, as effective agents decreasing oxalate production” (Eur J Med Chem, 2022).
# Calls of active or inactive are those of the source. No cut-off for these calls is given here.
# What was measured:
# [1] = molecular target: T1, 2-Hydroxyacid oxidase 1 (Mus musculus, UniProt Q9WU19); assay: Inhibition of N-terminal His-tagged mouse recombinant glycolate oxidase expressed in Escherichia coli BL21 (DE3) cells using glycolate as substrate preincubated for 10 mins followed by substrate addition and measured after 10 mins by Amplex red and horseradish peroxidase based fluorescence assay
# T1 sequence (Q9WU19 whole entry): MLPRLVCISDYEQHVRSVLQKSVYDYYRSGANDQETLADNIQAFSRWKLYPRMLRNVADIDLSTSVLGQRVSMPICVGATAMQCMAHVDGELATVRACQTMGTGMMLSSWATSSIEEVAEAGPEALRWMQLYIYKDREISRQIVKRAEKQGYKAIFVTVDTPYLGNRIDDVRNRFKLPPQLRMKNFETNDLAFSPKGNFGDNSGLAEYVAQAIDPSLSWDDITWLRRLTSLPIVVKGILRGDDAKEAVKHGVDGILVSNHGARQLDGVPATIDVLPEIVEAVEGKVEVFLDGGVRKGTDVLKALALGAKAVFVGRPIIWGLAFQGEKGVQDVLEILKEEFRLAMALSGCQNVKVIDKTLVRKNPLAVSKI
# [2] = system: Hepatocyte; assay: Cytotoxicity against hyperoxaluric-primary hepatocyte isolated from Grhpr-knockdown PH2 C57BL/6 mouse assessed as cell death at 10 uM by MTS assay; format: toxicity, cell-based; settings: hepatocytes, Grhpr-knockdown PH2 (primary hyperoxaluria type 2)
# How it was run: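 Primary hepatocytes from Agxt1-/- (PH1, 5 mM glycolate), Grhpr-/- (PH2, 10 mM glycolate) or Hoga1-/- (PH3, 10 mM hydroxyproline) mice, incubated with inhibitor at 10 μM; viability followed through the oxalate assay by MTS tetrazolium method.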
# [3] = molecular target: T2, 2-Hydroxyacid oxidase 1 (Homo sapiens, UniProt Q9UJM8); assay: Non-competitive mixed inhibition of N-terminal His-tagged human recombinant glycolate oxidase expressed in Escherichia coli BL21 (DE3) cells assessed as inhibition constant using varying concentration of glycolate as substrate measured every 60 sec for 15 mins by Amplex red and horseradish peroxidase based fluorescence assay
# T2 sequence (Q9UJM8 whole entry): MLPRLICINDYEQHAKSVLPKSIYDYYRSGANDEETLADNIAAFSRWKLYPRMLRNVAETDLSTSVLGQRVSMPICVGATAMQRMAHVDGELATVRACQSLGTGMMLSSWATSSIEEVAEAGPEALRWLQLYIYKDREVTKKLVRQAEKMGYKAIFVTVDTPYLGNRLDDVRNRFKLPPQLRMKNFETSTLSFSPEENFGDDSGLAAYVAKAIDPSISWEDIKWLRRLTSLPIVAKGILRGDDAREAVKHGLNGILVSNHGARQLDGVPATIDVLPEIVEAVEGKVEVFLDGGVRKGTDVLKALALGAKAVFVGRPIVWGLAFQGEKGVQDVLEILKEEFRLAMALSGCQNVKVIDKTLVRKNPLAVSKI
# [4] = system: Hepatocyte; assay: Inhibition of GO/LDHA in hyperoxaluric-primary hepatocyte isolated from Grhpr-knockdown PH2 C57BL/6 mouse assessed as relative oxalate output at 10 uM measured at 24 hrs in the presence of glycolate relative to control; format: cell-based
# How it was run: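 Grhpr-/- mouse primary hepatocytes cultured with 10 mM glycolate, inhibitor at 10 μM; extracellular oxalate determined colorimetrically at 24 and 48 h post-treatment, expressed relative to untreated medium (RO); negative RO means below detection limit; three/four replicates, mean ± SD.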
# [5] = species on record: Homo sapiens; assay: Ratio of Ki for Non-competitive inhibition of human recombinant LDHB to Ki for non-competitive inhibition of human recombinant LDHA
# [6] = molecular target: T3, 2-Hydroxyacid oxidase 1 (Homo sapiens) (UniProt Q9UJM8); assay: Non-competitive mixed inhibition of N-terminal His-tagged human recombinant glycolate oxidase expressed in Escherichia coli BL21 (DE3) cells assessed as decrease in Vmax with increase in apparent Km using glycolate as substrate upto 60 microM
# T3 sequence (whole entry): T2 sequence (Q9UJM8 whole entry)
compound,measurement,setting,value
N.N.O=C(O)c1cc(-c2ccc(CN(Cc3ccccc3)Cc3ccc(-c4ccc(O)c(C(=O)O)c4)o3)o2)ccc1O,IC50,[1],1800 nM
same,Activity,[2],Non-Toxic
same,Ki,[3],2300 nM
same,fold change (FC),[4],0.59
same,Ratio,[5],8
same,inhibition,[6],Active
